According to ChEMBL document CHEMBL2150901, “Synthesis and biological activity of tricyclic cycloalkylimidazo-, pyrimido- and diazepinopurinediones” (Eur J Med Chem, 2011):
Activity calls are given as the source filed them. The rule behind the calls is not given here.

Tests used:
Mus musculus [1] = assay: Anticonvulsant activity in F1 albino mouse assessed as protection against subcutaneous pentylenetetrazole-induced seizures at 100 mg/kg, ip after 0.5 hrs; type: functional, organism-based; design: dose 100 mg/kg
In short: (§1)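 Male albino F-1 mice (18–25 g), groups of 1–5 (rotorod 2–8). Compound given ip as a suspension in 0.5% methylcellulose at 30, 100 and 300 mg/kg. Seizures by maximal electroshock or subcutaneous pentylenetetrazole; neurotoxicity by rotorod. Read at 0.5 and 4 h, with some at 0.25, 1 and 2 h. Value is the minimum active dose, with protected (or toxic)/tested animals.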

Adenosine receptor A2b = target: T1, Adenosine receptor A2b (Homo sapiens, UniProt P29275); assay: Displacement of [3H]PSB-603 from human recombinant adenosine A2B receptor expressed in CHO cells; type: cell-based
T1 sequence (P29275 whole entry): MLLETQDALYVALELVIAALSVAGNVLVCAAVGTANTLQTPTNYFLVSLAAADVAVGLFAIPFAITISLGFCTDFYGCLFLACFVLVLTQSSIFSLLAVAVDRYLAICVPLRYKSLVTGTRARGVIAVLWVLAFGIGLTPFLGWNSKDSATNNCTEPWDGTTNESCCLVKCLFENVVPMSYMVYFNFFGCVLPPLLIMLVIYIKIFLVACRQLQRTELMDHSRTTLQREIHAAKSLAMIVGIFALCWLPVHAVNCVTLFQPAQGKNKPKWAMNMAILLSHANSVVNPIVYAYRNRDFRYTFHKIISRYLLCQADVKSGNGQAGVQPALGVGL
In short: (§2)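 CHO cell membranes expressing the human receptor. Radioligands: A1 [3H]CCPA; A2B [3H]ZM241385 or [3H]PSB-603; A3 [3H]PSB-11. […] Potent compounds run at 6–7 concentrations spanning 3 orders of magnitude; Ki ± SEM.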

Mus musculus [2] = assay: Neurotoxicity in F1 albino mouse assessed as minimal motor impairment at 300 mg/kg, ip after 0.25 hrs by rotorod test; type: toxicity, organism-based; design: dose 300 mg/kg, route intraperitoneal; settings: in vivo; in short: as §1
Mus musculus [3] = assay: Anticonvulsant activity in F1 albino mouse assessed as protection against subcutaneous pentylenetetrazole-induced seizures at 300 mg/kg, ip after 4 hrs; type: functional, organism-based; design: dose 300 mg/kg; in short: as §1
Rattus norvegicus = species: Rattus norvegicus; assay: Selectivity ratio of Ki for adenosine A1 receptor in rat brain cortical membrane to Ki for adenosine A2A receptor in rat brain striatal membrane; type: cell membranes
In short: (§3)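 Ki ratios from radioligand competition binding. Rat A1 used brain cortical membranes and rat A2A used brain striatal membranes. Human A1 and A2A used membranes of CHO cells expressing the receptors. A1 radioligand [³H]CCPA; A2A radioligand [³H]MSX-2. Potent compounds were tested at 6–7 concentrations spanning 3 orders of magnitude.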

Adenosine receptor A1 [4] = target: T2, Adenosine receptor A1 (Homo sapiens, UniProt P30542); assay: Displacement of [3H]CCPA from human recombinant adenosine A1 receptor expressed in CHO cells; type: cell-based
T2 sequence (P30542 whole entry): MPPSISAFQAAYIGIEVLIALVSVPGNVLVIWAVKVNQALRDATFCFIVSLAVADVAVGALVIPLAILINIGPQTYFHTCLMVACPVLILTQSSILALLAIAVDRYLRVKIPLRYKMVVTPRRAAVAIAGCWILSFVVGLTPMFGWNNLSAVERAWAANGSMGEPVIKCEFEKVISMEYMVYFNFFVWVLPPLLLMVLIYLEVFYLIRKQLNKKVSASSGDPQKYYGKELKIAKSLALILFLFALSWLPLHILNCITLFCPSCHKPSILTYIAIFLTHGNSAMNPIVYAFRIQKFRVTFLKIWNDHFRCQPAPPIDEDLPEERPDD

Adenosine receptor A2a [5] = target: Adenosine receptor A2a (Rattus norvegicus, UniProt P30543); assay: Displacement of [3H]MSX-2 from adenosine A2A receptor in rat brain striatal membrane; type: cell membranes
Sequence of Adenosine receptor A2a (Rattus norvegicus, UniProt P30543) (P30543 whole entry): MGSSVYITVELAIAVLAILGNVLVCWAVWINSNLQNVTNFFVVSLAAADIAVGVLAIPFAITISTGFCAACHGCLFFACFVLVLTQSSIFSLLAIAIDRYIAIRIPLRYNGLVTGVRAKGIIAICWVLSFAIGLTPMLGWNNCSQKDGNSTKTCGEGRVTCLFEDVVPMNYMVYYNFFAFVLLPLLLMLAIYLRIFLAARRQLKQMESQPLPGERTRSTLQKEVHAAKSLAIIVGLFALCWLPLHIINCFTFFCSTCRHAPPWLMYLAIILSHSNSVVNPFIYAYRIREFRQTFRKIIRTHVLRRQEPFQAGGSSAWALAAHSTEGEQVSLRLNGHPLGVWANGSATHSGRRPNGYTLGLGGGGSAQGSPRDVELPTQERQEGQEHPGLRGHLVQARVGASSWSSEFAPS

Mus musculus [6] = assay: Neurotoxicity in F1 albino mouse assessed as minimal motor impairment at 300 mg/kg, ip after 0.5 hrs by rotorod test; type: toxicity, organism-based; design: dose 300 mg/kg, route intraperitoneal; settings: in vivo; in short: as §1
Mus musculus [7] = assay: Anticonvulsant activity in F1 albino mouse assessed as protection against maximal electroshock-induced seizures at 300 mg/kg, ip after 4 hrs; type: functional, organism-based; design: dose 300 mg/kg; in short: as §1
Adenosine receptor A1 [8] = target: T3, Adenosine receptor A1 (Rattus norvegicus, UniProt P25099); assay: Displacement of [3H]CCPA from adenosine A1 receptor in rat brain cortical membrane; type: cell membranes
T3 sequence (P25099 whole entry): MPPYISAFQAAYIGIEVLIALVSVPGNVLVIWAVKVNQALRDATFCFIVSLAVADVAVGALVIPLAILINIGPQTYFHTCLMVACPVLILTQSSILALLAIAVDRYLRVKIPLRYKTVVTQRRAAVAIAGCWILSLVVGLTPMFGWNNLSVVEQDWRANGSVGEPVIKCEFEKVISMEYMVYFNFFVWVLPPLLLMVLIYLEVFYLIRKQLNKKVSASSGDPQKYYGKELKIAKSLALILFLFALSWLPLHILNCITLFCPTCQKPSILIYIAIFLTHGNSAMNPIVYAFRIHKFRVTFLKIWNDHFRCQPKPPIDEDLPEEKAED

CHO [9] = assay: Selectivity ratio of Ki for human recombinant adenosine A2A receptor expressed in CHO cells to Ki for adenosine A2A receptor in rat brain striatal membrane; type: cell-based; in short: as §3
Adenosine receptor A2a [10] = target: Adenosine receptor A2a (Homo sapiens, UniProt P29274); assay: Displacement of [3H]MSX-2 from human recombinant adenosine A2A receptor expressed in CHO cells; type: cell-based
Sequence of Adenosine receptor A2a (Homo sapiens, UniProt P29274) (P29274 whole entry): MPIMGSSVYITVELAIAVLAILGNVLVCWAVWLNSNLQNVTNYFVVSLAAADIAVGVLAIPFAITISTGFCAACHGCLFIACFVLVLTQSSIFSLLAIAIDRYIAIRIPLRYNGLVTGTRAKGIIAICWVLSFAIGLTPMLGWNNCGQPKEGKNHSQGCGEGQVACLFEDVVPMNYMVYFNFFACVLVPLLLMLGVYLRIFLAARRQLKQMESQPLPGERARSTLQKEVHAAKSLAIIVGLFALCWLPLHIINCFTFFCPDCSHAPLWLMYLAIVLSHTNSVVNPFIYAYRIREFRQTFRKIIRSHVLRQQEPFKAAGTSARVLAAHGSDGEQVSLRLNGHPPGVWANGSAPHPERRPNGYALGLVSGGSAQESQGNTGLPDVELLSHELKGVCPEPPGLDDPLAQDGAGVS

Adenosine receptor A3 = target: T4, Adenosine receptor A3 (Homo sapiens, UniProt P0DMS8); assay: Displacement of [3H]PSB-11 from human recombinant adenosine A3 receptor expressed in CHO cells; type: cell-based
T4 sequence (P0DMS8 whole entry): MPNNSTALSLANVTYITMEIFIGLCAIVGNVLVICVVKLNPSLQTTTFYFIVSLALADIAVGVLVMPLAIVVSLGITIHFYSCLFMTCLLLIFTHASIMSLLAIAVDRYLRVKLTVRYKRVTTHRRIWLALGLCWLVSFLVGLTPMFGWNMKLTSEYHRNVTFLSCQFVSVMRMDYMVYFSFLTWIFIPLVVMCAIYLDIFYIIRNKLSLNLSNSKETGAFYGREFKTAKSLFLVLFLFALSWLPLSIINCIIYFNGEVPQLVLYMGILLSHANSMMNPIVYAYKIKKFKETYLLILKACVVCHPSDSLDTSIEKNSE

Mus musculus [11] = assay: Anticonvulsant activity in F1 albino mouse assessed as protection against subcutaneous pentylenetetrazole-induced seizures at 300 mg/kg, ip after 1 hr; type: functional, organism-based; design: dose 300 mg/kg; in short: as §1
Mus musculus [12] = assay: Anticonvulsant activity in F1 albino mouse assessed as protection against subcutaneous pentylenetetrazole-induced seizures at 300 mg/kg, ip after 0.25 hrs; type: functional, organism-based; design: dose 300 mg/kg; in short: as §1
Mus musculus [13] = assay: Anticonvulsant activity in F1 albino mouse assessed as protection against maximal electroshock-induced seizures at 300 mg/kg, ip after 0.25 hrs; type: functional, organism-based; design: dose 300 mg/kg; in short: as §1
Mus musculus [14] = assay: Neurotoxicity in F1 albino mouse assessed as minimal motor impairment at 300 mg/kg, ip after 4 hrs by rotorod test; type: toxicity, organism-based; design: dose 300 mg/kg, route intraperitoneal; settings: in vivo; in short: as §1
Mus musculus [15] = assay: Anticonvulsant activity in F1 albino mouse assessed as protection against maximal electroshock-induced seizures at 300 mg/kg, ip after 1 hr; type: functional, organism-based; design: dose 300 mg/kg; in short: as §1
CHO [16] = assay: Selectivity ratio of Ki for adenosine A1 receptor in rat brain cortical membrane to Ki for human recombinant adenosine A1 receptor expressed in CHO cells; type: cell-based; in short: as §3
[17] = target: T5, Adenosine receptor A2b (Homo sapiens) (UniProt P29275); assay: Displacement of [3H]PSB-603 from human recombinant adenosine A2B receptor expressed in CHO cells at 10 uM; type: cell-based; in short: as §2
T5 sequence (whole entry): T1 sequence (P29275 whole entry)

[18] = target: T6, Adenosine receptor A3 (Homo sapiens) (UniProt P0DMS8); assay: Displacement of [3H]PSB-11 from human recombinant adenosine A3 receptor expressed in CHO cells at 10 uM; type: cell-based; in short: as §2
T6 sequence (whole entry): T4 sequence (P0DMS8 whole entry)

Mus musculus [19] = assay: Anticonvulsant activity in F1 albino mouse assessed as protection against maximal electroshock-induced seizures at 300 mg/kg, ip after 0.5 hrs; type: functional, organism-based; design: dose 300 mg/kg; in short: as §1
Mus musculus [20] = assay: Neurotoxicity in F1 albino mouse assessed as minimal motor impairment at 300 mg/kg, ip after 1 hr by rotorod test; type: toxicity, organism-based; design: dose 300 mg/kg, route intraperitoneal; settings: in vivo; in short: as §1

Ki (Adenosine receptor A2b): > 10 µM | Ratio Ki (Rattus norvegicus): 44 | Ki (Adenosine receptor A1 [4]): 6.9 µM | Ki (Adenosine receptor A2a [5]): 0.5 µM | Ki (Adenosine receptor A1 [8]): 14.7 µM | Ki (Adenosine receptor A2a [10]): 0.933 µM | Ki (Adenosine receptor A3): > 10 µM | inhibition [17]: 6% | inhibition [18]: 23%
Structure (SMILES): Cn1c(=O)c2c(nc3n2CCCN3CCC2=CCCCC2)n(C)c1=O
Activity (Mus musculus [1]): inactive | Activity (Mus musculus [2]): Non-toxic | Activity (Mus musculus [3]): inactive | Activity (Mus musculus [6]): Non-toxic | Activity (Mus musculus [7]): inactive | Ratio Ki (CHO [9]): 2 | Activity (Mus musculus [11]): inactive | Activity (Mus musculus [12]): inactive | Activity (Mus musculus [13]): inactive | Activity (Mus musculus [14]): Non-toxic | Activity (Mus musculus [15]): inactive | Ratio Ki (CHO [16]): 2 | Activity (Mus musculus [19]): inactive | Activity (Mus musculus [20]): Non-toxic
